According to PMC12166256 (Clinical Pharmacology and Therapeutics, 2025):

Experiment: MAD study: safety and tolerability
Format: in vivo, human
How it was run: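 Healthy males aged 18–55 with BMI 18–30 kg/m² were followed through dosing and a 6–8-day follow-up. Checks: physical examination, clinical laboratory tests, vital signs and 12-lead ECG, with adverse events coded in MedDRA. Events of special interest: ALT ≥2×ULN, QTcF ≥500 ms, Grade ≥2 photosensitivity, symptomatic overdose. Treatment-emergent events were summarised descriptively by organ class, preferred term and dose level for all exposed participants.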

CN1C(=O)c2cccc(OC(F)F)c2[C@H]2C[C@@H]1c1nc3ccc(-c4cnc(C5(N)CCC5)nc4)cc3n12 [Balinatunfib]
Alanine aminotransferase increased TEAE, events (MAD 200 mg BID, N = 8): 0
Alanine aminotransferase increased TEAE, participants (MAD 200 mg BID, N = 8): 0 n (%)
Any event TEAE, events (MAD 200 mg BID, N = 8): 7
Any event TEAE, participants (MAD 200 mg BID, N = 8): 4 (50.0) n (%)
Constipation TEAE, events (MAD 200 mg BID, N = 8): 0
Constipation TEAE, participants (MAD 200 mg BID, N = 8): 0 n (%)
Diarrhea TEAE, events (MAD 200 mg BID, N = 8): 1
Diarrhea TEAE, participants (MAD 200 mg BID, N = 8): 1 (12.5) n (%)
Dry skin TEAE, events (MAD 200 mg BID, N = 8): 2
Dry skin TEAE, participants (MAD 200 mg BID, N = 8): 2 (25.0) n (%)
Dysgeusia TEAE, events (MAD 200 mg BID, N = 8): 1
Dysgeusia TEAE, participants (MAD 200 mg BID, N = 8): 1 (12.5) n (%)
Gastrointestinal disorders TEAE, events (MAD 200 mg BID, N = 8): 1
Gastrointestinal disorders TEAE, participants (MAD 200 mg BID, N = 8): 1 (12.5) n (%)
General disorders and administration site conditions TEAE, events (MAD 200 mg BID, N = 8): 1
General disorders and administration site conditions TEAE, participants (MAD 200 mg BID, N = 8): 1 (12.5) n (%)
Headache TEAE, events (MAD 200 mg BID, N = 8): 0
Headache TEAE, participants (MAD 200 mg BID, N = 8): 0 n (%)
Injury, poisoning, and procedural complications TEAE, events (MAD 200 mg BID, N = 8): 0
Injury, poisoning, and procedural complications TEAE, participants (MAD 200 mg BID, N = 8): 0 n (%)
Investigations TEAE, events (MAD 200 mg BID, N = 8): 0
Investigations TEAE, participants (MAD 200 mg BID, N = 8): 0 n (%)
Medical device site reaction TEAE, events (MAD 200 mg BID, N = 8): 1
Medical device site reaction TEAE, participants (MAD 200 mg BID, N = 8): 1 (12.5) n (%)
Musculoskeletal and connective tissue disorders TEAE, events (MAD 200 mg BID, N = 8): 0
Musculoskeletal and connective tissue disorders TEAE, participants (MAD 200 mg BID, N = 8): 0 n (%)
Nasal dryness TEAE, events (MAD 200 mg BID, N = 8): 2
Nasal dryness TEAE, participants (MAD 200 mg BID, N = 8): 2 (25.0) n (%)
Neck pain TEAE, events (MAD 200 mg BID, N = 8): 0
Neck pain TEAE, participants (MAD 200 mg BID, N = 8): 0 n (%)
Nervous system disorders TEAE, events (MAD 200 mg BID, N = 8): 1
Nervous system disorders TEAE, participants (MAD 200 mg BID, N = 8): 1 (12.5) n (%)
Oropharyngeal pain TEAE, events (MAD 200 mg BID, N = 8): 0
Oropharyngeal pain TEAE, participants (MAD 200 mg BID, N = 8): 0 n (%)
Reproductive system and breast disorders TEAE, events (MAD 200 mg BID, N = 8): 0
Reproductive system and breast disorders TEAE, participants (MAD 200 mg BID, N = 8): 0 n (%)
Respiratory, thoracic, and mediastinal disorders TEAE, events (MAD 200 mg BID, N = 8): 2
Respiratory, thoracic, and mediastinal disorders TEAE, participants (MAD 200 mg BID, N = 8): 2 (25.0) n (%)
Skin and subcutaneous tissue disorders TEAE, events (MAD 200 mg BID, N = 8): 2
Skin and subcutaneous tissue disorders TEAE, participants (MAD 200 mg BID, N = 8): 2 (25.0) n (%)
Sneezing TEAE, events (MAD 200 mg BID, N = 8): 0
Sneezing TEAE, participants (MAD 200 mg BID, N = 8): 0 n (%)
Testicular mass TEAE, events (MAD 200 mg BID, N = 8): 0
Testicular mass TEAE, participants (MAD 200 mg BID, N = 8): 0 n (%)
Wound TEAE, events (MAD 200 mg BID, N = 8): 0
Wound TEAE, participants (MAD 200 mg BID, N = 8): 0 n (%)
PCSA QTcF increase from baseline ]30-60] msec, participants n/N1 (MAD 300 mg BID): four
ALT in the participant with ALT > 3 ULN (MAD 300 mg BID, Day 18, 4 days after the last dose): 181 IU/L
Abdominal pain TEAE, events (MAD 300 mg BID, N = 8): 1
Abdominal pain TEAE, participants (MAD 300 mg BID, N = 8): 1 (12.5) n (%)
Alanine aminotransferase increased TEAE, events (MAD 300 mg BID, N = 8): 1
Alanine aminotransferase increased TEAE, participants (MAD 300 mg BID, N = 8): 1 (12.5) n (%)
Any event TEAE, events (MAD 300 mg BID, N = 8): 3
Any event TEAE, participants (MAD 300 mg BID, N = 8): 2 (25.0) n (%)
Constipation TEAE, events (MAD 300 mg BID, N = 8): 1
Constipation TEAE, participants (MAD 300 mg BID, N = 8): 1 (12.5) n (%)
Diarrhea TEAE, events (MAD 300 mg BID, N = 8): 0
Diarrhea TEAE, participants (MAD 300 mg BID, N = 8): 0 n (%)
Dry skin TEAE, events (MAD 300 mg BID, N = 8): 0
Dry skin TEAE, participants (MAD 300 mg BID, N = 8): 0 n (%)
Dysgeusia TEAE, events (MAD 300 mg BID, N = 8): 0
Dysgeusia TEAE, participants (MAD 300 mg BID, N = 8): 0 n (%)
Gastrointestinal disorders TEAE, events (MAD 300 mg BID, N = 8): 2
Gastrointestinal disorders TEAE, participants (MAD 300 mg BID, N = 8): 1 (12.5) n (%)
General disorders and administration site conditions TEAE, events (MAD 300 mg BID, N = 8): 0
General disorders and administration site conditions TEAE, participants (MAD 300 mg BID, N = 8): 0 n (%)
Headache TEAE, events (MAD 300 mg BID, N = 8): 0
Headache TEAE, participants (MAD 300 mg BID, N = 8): 0 n (%)
Injury, poisoning, and procedural complications TEAE, events (MAD 300 mg BID, N = 8): 0
Injury, poisoning, and procedural complications TEAE, participants (MAD 300 mg BID, N = 8): 0 n (%)
Investigations TEAE, events (MAD 300 mg BID, N = 8): 1
Investigations TEAE, participants (MAD 300 mg BID, N = 8): 1 (12.5) n (%)
Medical device site reaction TEAE, events (MAD 300 mg BID, N = 8): 0
Medical device site reaction TEAE, participants (MAD 300 mg BID, N = 8): 0 n (%)
Musculoskeletal and connective tissue disorders TEAE, events (MAD 300 mg BID, N = 8): 0
Musculoskeletal and connective tissue disorders TEAE, participants (MAD 300 mg BID, N = 8): 0 n (%)
Nasal dryness TEAE, events (MAD 300 mg BID, N = 8): 0
Nasal dryness TEAE, participants (MAD 300 mg BID, N = 8): 0 n (%)
Neck pain TEAE, events (MAD 300 mg BID, N = 8): 0
Neck pain TEAE, participants (MAD 300 mg BID, N = 8): 0 n (%)
Nervous system disorders TEAE, events (MAD 300 mg BID, N = 8): 0
Nervous system disorders TEAE, participants (MAD 300 mg BID, N = 8): 0 n (%)
Oropharyngeal pain TEAE, events (MAD 300 mg BID, N = 8): 0
Oropharyngeal pain TEAE, participants (MAD 300 mg BID, N = 8): 0 n (%)
Reproductive system and breast disorders TEAE, events (MAD 300 mg BID, N = 8): 0
Reproductive system and breast disorders TEAE, participants (MAD 300 mg BID, N = 8): 0 n (%)
Respiratory, thoracic, and mediastinal disorders TEAE, events (MAD 300 mg BID, N = 8): 0
Respiratory, thoracic, and mediastinal disorders TEAE, participants (MAD 300 mg BID, N = 8): 0 n (%)
Skin and subcutaneous tissue disorders TEAE, events (MAD 300 mg BID, N = 8): 0
Skin and subcutaneous tissue disorders TEAE, participants (MAD 300 mg BID, N = 8): 0 n (%)
Sneezing TEAE, events (MAD 300 mg BID, N = 8): 0
Sneezing TEAE, participants (MAD 300 mg BID, N = 8): 0 n (%)
Testicular mass TEAE, events (MAD 300 mg BID, N = 8): 0
Testicular mass TEAE, participants (MAD 300 mg BID, N = 8): 0 n (%)
Wound TEAE, events (MAD 300 mg BID, N = 8): 0
Wound TEAE, participants (MAD 300 mg BID, N = 8): 0 n (%)
participants with AESIs (ALT increase) (MAD, all balinatunfib groups): four
participants with at least one TEAE (MAD, all balinatunfib groups (12/32)): 37.5%
tolerability (all repeated oral doses (100–600 mg total daily dose, 14 days)): well tolerated
